Hits are enriched below; roughly 2.3% of the tested compounds scored in any of these assays.
OXTR potentiate = human OXTR potentiators, primary screen, fluorescence, CHO-OTR cells, Fluo-8 calcium; Fluo-8 calcium fluorescence, potentiator mode; 0% = oxytocin EC15, 100% = EC100; activation, % at 3 µM; actives 0.061% (n = 320,000); AID 2445, 2010;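 active = activation above that plate's cutoff, the mean activation of tested compounds plus 3 SD, cut at about 6.6% in these data, passing the limit was not always enough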
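Material: CHO-OTR cells, human receptor; compound dosing: single dose, 3.0 µM nominal final compound concentration; schedule: 6 min compound pre-incubation at room temperature, 100 s kinetic read; measured by: kinetic Fluo-8 calcium fluorescence; read-out basis: % activation vs EC15 and EC100 oxytocin; controls: EC15 oxytocin alone as 0%, 75 nM oxytocin as 100%; replicates: singlicate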
OXTR ag = human OXTR agonists, primary screen, fluorescence, CHO-OTR cells, Fluo-8 calcium; activation, % at 3 µM; actives 0.32% (n = 320,000); AID 2435, 2010; Oxytocin receptor (Homo sapiens), P30559; Fluo-8 calcium fluorescence; normalized: DMSO 0%, oxytocin 100%;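 active = activation above the mean of all tested compounds plus 3 SD, cutoff set per screening run, cut at about 20% in these data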;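 note: peak over basal fluorescence ratio from a 100 s FLIPR kinetic read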
TAAR1 ag = human TAAR1 agonists, primary screen, Fluo-8 calcium fluorescence, CHO RD-HGA16 cells | Trace amine-associated receptor 1 (Homo sapiens), Q96RJ0 | vehicle wells 0%, saturating PEA agonist 100% | activation, % at 3 µM | actives 0.99% (n = 360,000);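 active = activation above the mean activation of all test compounds in the run plus 3 SD, cut at about 38% in these data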
Target sequence (Q96RJ0 whole entry, looked up): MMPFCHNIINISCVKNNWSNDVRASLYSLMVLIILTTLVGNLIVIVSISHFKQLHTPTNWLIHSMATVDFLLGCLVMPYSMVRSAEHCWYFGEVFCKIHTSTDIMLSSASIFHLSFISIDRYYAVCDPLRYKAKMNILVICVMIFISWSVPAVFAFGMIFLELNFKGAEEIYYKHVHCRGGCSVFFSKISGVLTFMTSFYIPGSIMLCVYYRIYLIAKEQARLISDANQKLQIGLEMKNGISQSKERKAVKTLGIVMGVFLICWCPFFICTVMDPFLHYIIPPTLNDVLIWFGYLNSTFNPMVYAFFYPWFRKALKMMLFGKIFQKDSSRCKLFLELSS
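Repeats: no replicates (n 1) | Material: CHO-derived RD-HGA16 cells with stable Gα16 and human TAAR1 | Technique: Kinetic Fluo-8 calcium fluorescence | Schedule: 17-24 h seeding, 75 min 37 °C dye, 30 min RT | Evaluation: % activation from peak over basal fluorescence ratio, DMSO-to-PEA scaled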
TAAR1 antagonist = human TAAR1 antagonists, primary screen, Fluo-8 calcium fluorescence, CHO RD-HGA16 cells; inhibition, % at 3 µM; antagonist; Trace amine-associated receptor 1 (Homo sapiens), Q96RJ0; actives 1.5% (n = 360,000);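 active = inhibition above a per-plate cutoff, the mean inhibition of test compounds on that plate plus 3 SD, cut at about 49% in these data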
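Test system – hTAAR1-expressing CHO RD-HGA16 cells, Gα16-coupled · Also added – β-PEA at EC80 concentration, post-compound challenge · Compound – 3 µM, single point · Incubation – dye loading 75 min at 37 °C, then 30 min room temperature · Measured by – Fluo-8 intracellular calcium dye fluorescence, real-time kinetic reads · Benchmarks – vehicle and agonist controls · Replicates – singlicate, one well per test compound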
V1aR counter = agonists of human V1a receptor, primary screen, counter-screen for OXTR agonist project, fluorescence, CHO-V1R cells; Vasopressin V1a receptor (Homo sapiens), P37288; Fluo-8 calcium fluorescence, agonist mode; 0% DMSO, 100% 3 nM vasopressin; activation, % at 3 µM; actives 0.25% (n = 320,000); AID 2797, 2010;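 active = activation above the mean activation of all tested compounds plus 3 SD, per screening run, cut at about 20% in these data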;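 note: signal is peak over basal fluorescence ratio across a 100 second FLIPR read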
TAAR1 ag confirm = human TAAR1 agonists, retest of hits, confirmation, Fluo-8 calcium fluorescence, CHO RD-HGA16 cells. AID 651783, 2012. actives 82% (n = 2,400). shares compounds with TAAR1 ag. activation, % at 3 µM. scaled: DMSO 0%, maximal phenethylamine 100%;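 active = activation above a cutoff set at the run's mean compound activation plus 3 SD, cut at about 39% in these data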
Ga16 ag counter = nonselective calcium mobilization agonists, CHO-Ga16 cells, counter-screen for hTAAR1 agonist project, cell-based, fluorescence, CHO-Ga16 parental line. shares compounds with TAAR1 ag. Fluo-8 calcium fluorescence; normalized to maximal ATP response, DMSO zero. activation, % at 3 µM. actives 50% (n = 2,400). AID 651787, 2012;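 active = activation above the run cutoff, the mean activation over all tested wells plus 3 SD, cut at about 12% in these data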
TAAR1 desensitize = TAAR1 desensitization by agonist hits, confirmation, counter-screen for TAAR1 agonist project, cell-based, fluorescence, tachyphylaxis. shares compounds with TAAR1 ag. CHO RD-HGA16 hTAAR1, Fluo-8 calcium, beta-PEA response inhibition. inhibition, % at 3 µM. actives 46% (n = 2,400);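 active = inhibition above the run cutoff, the mean inhibition of all test compounds plus 3 SD, cut at about 49% in these data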;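 note: beta-PEA stimulus applied at its EC80; loss of beta-PEA calcium signal after compound pretreatment read as receptor desensitization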
Ga16 antag count = inhibition of ATP-evoked calcium response in CHO-Ga16 cells, counter-screen for TAAR1 agonist project, cell-based, fluorescence; CHO-Ga16 ATP-induced calcium, Fluo-8 fluorescence; actives 39% (n = 2,400); shares compounds with TAAR1 ag; AID 651952, 2012; inhibition, % at 3 µM;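 active = inhibition above the plate's mean compound inhibition plus 3 SD, computed per plate, cut at about 22% in these data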
Hits are given with their value.

O=C(C1CCCN(S(=O)(=O)c2cccc3nsnc23)C1)N1CCc2ccccc2C1 (configuration not stated) was read as OXTR potentiate inactive, OXTR ag inactive, TAAR1 ag 47, TAAR1 antagonist inactive, V1aR counter inactive, TAAR1 ag confirm 54, Ga16 ag counter inactive, TAAR1 desensitize inactive and Ga16 antag count 23.
`COC(=O)[C@@H](N[C@H](/C=C/c1ccccc1)[C@@H](O)Cc1ccccc1)C(C)C` gave TAAR1 ag inactive and TAAR1 antagonist inactive.
Screening COc1cc(C(=O)OCC(=O)Nc2sccc2C(N)=O)cc(OC)c1OC returned OXTR potentiate inactive, OXTR ag inactive, TAAR1 ag inactive, TAAR1 antagonist inactive and V1aR counter inactive.
For CCOC(=O)CC1(C)c2nc(NC(C)=O)sc2Cc2sc(NC(C)=O)nc21 the results were TAAR1 ag inactive and TAAR1 antagonist inactive.
`Cn1c(=O)c(C(=O)COc2ccc(C#N)cc2)c(N)n(Cc2ccccc2)c1=O` gave OXTR potentiate inactive, OXTR ag 31.9, TAAR1 ag 118.8, TAAR1 antagonist 49.7, V1aR counter 28.3, TAAR1 ag confirm 99.6, Ga16 ag counter 52.5, TAAR1 desensitize 49.1 and Ga16 antag count 27.4.
Cc1ccccc1NC(=O)c1ccc(C)c(S(=O)(=O)Nc2ccccn2)c1 was read as OXTR potentiate inactive, OXTR ag inactive, TAAR1 ag inactive, TAAR1 antagonist inactive and V1aR counter inactive.
`COCCn1c(SCC(=O)N2CCCCCC2)nc2c([nH]c3ccccc32)c1=O` gave OXTR potentiate inactive, OXTR ag inactive, TAAR1 ag inactive, TAAR1 antagonist inactive and V1aR counter inactive.
COC(=O)C1=C(C)N(Cc2cccc(C(F)(F)F)c2)C(=NCc2ccc3c(c2)OCO3)NC1c1ccccc1 (configuration not stated) was read as TAAR1 ag 43, TAAR1 antagonist inactive, TAAR1 ag confirm 47, Ga16 ag counter 14, TAAR1 desensitize inactive and Ga16 antag count 27.
Screening CC1=C(C(=O)Nc2ccccc2C(=O)NC2CCCCC2)SCCO1 returned OXTR potentiate inactive, OXTR ag inactive, TAAR1 ag inactive, TAAR1 antagonist inactive and V1aR counter inactive.
Screening CC1=C(C)CC(C(=O)NCCc2ccc(F)cc2)C(C(=O)O)C1 (configuration not stated) returned OXTR potentiate inactive, OXTR ag inactive, TAAR1 ag 73.2, TAAR1 antagonist inactive, V1aR counter inactive, TAAR1 ag confirm 75.3, Ga16 ag counter inactive, TAAR1 desensitize inactive and Ga16 antag count inactive.
COc1cccc2c(=O)n(CC(=O)Nc3cccc(F)c3)ccc12 was read as OXTR potentiate inactive, OXTR ag inactive, TAAR1 ag 61, TAAR1 antagonist inactive, V1aR counter inactive, TAAR1 ag confirm 46, Ga16 ag counter 40, TAAR1 desensitize inactive and Ga16 antag count inactive.
Screening OCCNc1nc(Nc2ccccc2)nc2ccccc12 returned OXTR potentiate inactive, OXTR ag inactive, TAAR1 ag 97, TAAR1 antagonist 92, V1aR counter inactive, TAAR1 ag confirm 89, Ga16 ag counter inactive, TAAR1 desensitize 98 and Ga16 antag count inactive.
For Cc1ccc(SCc2c(C(=O)N/N=C/c3ccc(C)o3)nnn2-c2nonc2N)cc1 the results were TAAR1 ag inactive and TAAR1 antagonist inactive.
Screening CC(Oc1ccc(Cl)cc1)C(=O)Nc1cccc(S(=O)(=O)N2CCCC2)c1 (configuration not stated) returned TAAR1 ag inactive and TAAR1 antagonist inactive.
For O=C(NCc1ccccc1)C(c1ccc(F)cc1)N(Cc1ccco1)C(=O)c1ccccn1 (configuration not stated) the results were OXTR potentiate inactive, OXTR ag inactive, TAAR1 ag inactive, TAAR1 antagonist inactive and V1aR counter inactive.
Screening NC(=O)c1ncn([C@@H]2O[C@H](C(=O)N[C@H](Cc3ccccc3)C(=O)N3CCN(c4ccc(Cl)cn4)CC3)[C@@H](O)[C@H]2O)n1 returned TAAR1 ag inactive and TAAR1 antagonist inactive.
Screening CCCCCNC(=O)C1CC=CCC1C(=O)O (configuration not stated) returned OXTR potentiate inactive, OXTR ag inactive, TAAR1 ag 49.0, TAAR1 antagonist inactive, V1aR counter inactive, TAAR1 ag confirm inactive, Ga16 ag counter inactive, TAAR1 desensitize inactive and Ga16 antag count inactive.
For Cc1ccc(C2OCC3(CO2)COC(c2ccc(C)cc2)OC3)cc1 (configuration not stated) the results were OXTR potentiate inactive, OXTR ag inactive, TAAR1 ag inactive, TAAR1 antagonist inactive and V1aR counter inactive.
Screening COc1ccc(Cn2c(SCc3ccccc3C)nc3cc(OC)c(OC)cc3c2=N)cc1 returned OXTR potentiate inactive, OXTR ag inactive, TAAR1 ag 51.7, TAAR1 antagonist inactive, V1aR counter inactive, TAAR1 ag confirm 71.3, Ga16 ag counter 30.6, TAAR1 desensitize inactive and Ga16 antag count 33.6.
`COC(=O)C1=C(C)N(Cc2cccc(C(F)(F)F)c2)C(=NCC2CC2)NC1c1ccccc1` (configuration not stated) gave TAAR1 ag 121, TAAR1 antagonist 97, TAAR1 ag confirm 115, Ga16 ag counter 79, TAAR1 desensitize 100 and Ga16 antag count 74.

High-throughput results: PubChem, The Scripps Research Institute Molecular Screening Center
